Hits are enriched below; roughly 6% of the tested compounds scored in any of these assays.
E coli WT exp: E. coli BW25113 growth inhibition, expanded screen | OD600 absorbance | growth inhibition, % at 100 µM | 98,000 tested, 0.15% active;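 active = growth inhibition above about 50% at one test dose, limit read from the data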;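 note: growth measured after 20 h incubation at 37 °C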
PostGolgi ctrl: growth of the yeast control strain, post-Golgi counter-screen; efflux-deficient yeast background strain, growth absorbance A615, 16 h; 98,000 tested, 5% active; inhibition, % at 10 µM
EphB4 antag: antagonists of human EphB4-ephrin-B2 interaction | P54760 | EphB4 LBD / TNYL-RAW-Alexa532 peptide, fluorescence polarization | inhibition, % at 7 µM | 97,000 tested, 0.15% active | AID 720;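 active = inhibition above the screen-wide mean inhibition plus 3 SD, cut at about 15% in these data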;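 note: 0% = DMSO wells and 100% = excess unlabeled TNYL-RAW peptide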
Target sequence (P54760 whole entry, looked up, the tested form may be a part): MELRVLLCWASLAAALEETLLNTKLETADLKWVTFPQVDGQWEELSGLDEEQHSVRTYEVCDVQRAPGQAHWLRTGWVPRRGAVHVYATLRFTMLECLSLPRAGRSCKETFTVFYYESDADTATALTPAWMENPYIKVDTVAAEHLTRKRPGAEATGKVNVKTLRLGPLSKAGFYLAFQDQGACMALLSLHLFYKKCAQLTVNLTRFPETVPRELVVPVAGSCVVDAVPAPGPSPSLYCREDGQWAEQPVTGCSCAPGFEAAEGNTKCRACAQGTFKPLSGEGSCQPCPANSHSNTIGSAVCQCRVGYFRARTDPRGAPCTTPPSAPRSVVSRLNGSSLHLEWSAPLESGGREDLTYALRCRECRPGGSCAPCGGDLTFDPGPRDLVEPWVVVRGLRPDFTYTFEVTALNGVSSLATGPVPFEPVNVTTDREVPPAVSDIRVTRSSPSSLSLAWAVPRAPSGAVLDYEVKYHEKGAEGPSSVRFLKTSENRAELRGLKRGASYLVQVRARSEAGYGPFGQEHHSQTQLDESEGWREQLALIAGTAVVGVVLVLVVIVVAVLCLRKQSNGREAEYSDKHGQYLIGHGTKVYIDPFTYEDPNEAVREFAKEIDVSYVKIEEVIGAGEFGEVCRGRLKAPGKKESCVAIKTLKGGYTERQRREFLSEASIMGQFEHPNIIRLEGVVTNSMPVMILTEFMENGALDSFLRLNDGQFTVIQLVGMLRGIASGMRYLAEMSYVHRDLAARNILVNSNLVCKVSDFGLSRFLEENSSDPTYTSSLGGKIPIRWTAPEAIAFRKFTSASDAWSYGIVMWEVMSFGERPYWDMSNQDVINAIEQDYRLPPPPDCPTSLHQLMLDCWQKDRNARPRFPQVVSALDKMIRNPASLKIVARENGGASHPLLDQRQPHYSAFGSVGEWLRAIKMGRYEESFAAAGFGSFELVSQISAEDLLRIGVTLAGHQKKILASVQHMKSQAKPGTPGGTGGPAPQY
tolC growth inh: blocks growth of E. coli BW25113 tolC mutant; OD615; growth inhibition, % at 10 µM (by protocol); 65,000 tested, 2.2% active; AID 573;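 active = growth inhibition at or above a cutoff equal to the mean over every tested compound plus 3 SD, cut at about 60% in these data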;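 note: growth measured after 20 h incubation at 37 °C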
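Test system: tolC-deleted E. coli BW25113; medium: LB with kanamycin 50 µg/mL; compound: single-point testing at 10 µM; incubation: 20 h compound exposure of bacteria at 37 °C; signal: OD at 615 nm; evaluation: growth inhibition in percent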
PostGolgi yeast: growth inhibition of a yeast mutant, post-Golgi transport screen; 98,000 tested, 0.9% active; AID 739; post-Golgi transport phenotypic cell assay; inhibition, % at 10 µM;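 note: yeast cells grown in 1536-well plates; yeast grown about 18 h at 30C before absorbance read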
* marks the source's active call; other numbers are inactive results. Cut-off read from the data, not from the text of the source, unless noted: active = inhibition above about 30%; inactive = the rest.

What do the screens show for `c1ccc2c(c1)oc1c(NCCN3CCOCC3)ncnc12`?
E coli WT exp: -4; PostGolgi ctrl: 8; EphB4 antag: -9; tolC growth inh: -9; PostGolgi yeast: -5

Results for Cc1c(C)[n+](=O)c(-c2ccco2)c(C)n1[O-] ?
E coli WT exp: 0; PostGolgi ctrl: 31*; EphB4 antag: 4; tolC growth inh: -15; PostGolgi yeast: -1

How did CCOC(=O)c1c(CN2CCN(C)CC2)n(C)c2cc(Br)c(OC)cc12 do in these assays?
E coli WT exp: 5; PostGolgi ctrl: 5; tolC growth inh: -12; PostGolgi yeast: -10

What do the screens show for `CCCCN(CC)CCCNC(=O)c1cc2cc3ccc(OC)cc3nc2o1`?
E coli WT exp: 2; PostGolgi ctrl: 46*; EphB4 antag: -5; tolC growth inh: 0; PostGolgi yeast: 7

How did CCCNS(=O)(=O)c1cc(Br)cc2c1N(C(=O)CC)CC2 do in these assays?
E coli WT exp: 2; PostGolgi ctrl: 34*; tolC growth inh: -17; PostGolgi yeast: 11

What do the screens show for `Cc1cc(=O)[nH]c(N2CCc3ccccc3C2)n1`?
E coli WT exp: 2; PostGolgi ctrl: 46*; EphB4 antag: -1; PostGolgi yeast: 2

Results for O=C(Cn1ncc2c1-c1ccccc1OC2)Nc1nc2ccccc2s1 ?
E coli WT exp: 11; PostGolgi ctrl: 47*; EphB4 antag: 7; tolC growth inh: 58; PostGolgi yeast: -10

What do the screens show for `O=C(Nc1ccc(NC(=S)NC(=O)C(c2ccccc2)c2ccccc2)cc1)c1ccccc1`?
EphB4 antag: -1

What do the screens show for `CCOc1ccccc1NC(=O)c1c(NC(=O)CNCc2ccco2)sc2c1CCC2`?
tolC growth inh: -3

What do the screens show for `CC(C)CCn1c(Sc2nc3ccccc3s2)nc2c1c(=O)[nH]c(=O)n2C`?
E coli WT exp: 8; PostGolgi ctrl: 33*; EphB4 antag: 2; tolC growth inh: 12; PostGolgi yeast: -6

Results for O=C(CCN1C(=O)c2ccccc2C1=O)Nc1ccc2c(c1)OCCO2 ?
E coli WT exp: -3; PostGolgi ctrl: 35*; EphB4 antag: 1; tolC growth inh: -9; PostGolgi yeast: -7

How did N#Cc1cccc(NC(=O)COc2ccc(-n3ccnc3)cc2)c1 do in these assays?
E coli WT exp: 4; PostGolgi ctrl: 5; EphB4 antag: 4; tolC growth inh: -13; PostGolgi yeast: -3

What do the screens show for `O=C(CSc1nnc(Cc2cccs2)n1Cc1ccco1)Nc1cccc(Cl)c1`?
E coli WT exp: -4; PostGolgi ctrl: 2; EphB4 antag: 4; tolC growth inh: 8; PostGolgi yeast: 10

How did Cc1cc(N)n2ncc(-c3ccccc3)c2n1 do in these assays?
E coli WT exp: 5; PostGolgi ctrl: 27; EphB4 antag: 2; tolC growth inh: -9; PostGolgi yeast: -16

Results for Cc1ccc(CN2CC(C(=O)Nc3ccc(S(=O)(=O)Nc4cc(C)nc(C)n4)cc3)CC2=O)cc1 (centres undefined) ?
E coli WT exp: 5; PostGolgi ctrl: 33*; EphB4 antag: -2; tolC growth inh: 1; PostGolgi yeast: -20

Results for O=C(N/N=C/c1cccc(F)c1)c1csc2c1CCCC2 ?
E coli WT exp: -11; PostGolgi ctrl: 50*; EphB4 antag: 10; PostGolgi yeast: -8

Results for CCOC(=O)C1=C(CC)Nc2ccccc2N=C1NC(=O)c1cc(S(=O)(=O)N(C)C)ccc1Cl ?
E coli WT exp: -9; PostGolgi ctrl: -1; EphB4 antag: -6; PostGolgi yeast: -5

How did Cc1cccc2c1N1C(=O)c3c(C(=O)O)cccc3C1CC2C (centres undefined) do in these assays?
EphB4 antag: -8

How did Cc1sc(NC(=O)c2cccs2)c(C(N)=O)c1C do in these assays?
E coli WT exp: -6; PostGolgi ctrl: 37*; EphB4 antag: 1; tolC growth inh: 7; PostGolgi yeast: 7

How did O=C(CSc1nnc(CNc2ccc(F)cc2)o1)N1c2ccccc2Sc2ccccc21 do in these assays?
E coli WT exp: -9; PostGolgi ctrl: 50*; EphB4 antag: 7; PostGolgi yeast: 11

How did CCc1nc(N)c(C#N)c(-c2cccc3ccccc23)c1C do in these assays?
EphB4 antag: 4

What do the screens show for `O=C(c1ccc(F)cc1)N1CCN(c2cc(=O)[nH]nc2-c2ccccc2)CC1`?
E coli WT exp: -3; PostGolgi ctrl: 1; EphB4 antag: -1; PostGolgi yeast: -5

Results for O=C(c1ccc2c(=O)n(C3CCCC3)c(=S)[nH]c2c1)N1CCc2ccccc21 ?
E coli WT exp: -5; PostGolgi ctrl: 99*; EphB4 antag: 2; PostGolgi yeast: 67*

Results for C=CCn1c(N)c(C(=O)OC(C)(C)C)c2nc3ccccc3nc21 ?
E coli WT exp: 2; PostGolgi ctrl: 10; EphB4 antag: 6; tolC growth inh: 5; PostGolgi yeast: 19

What do the screens show for `COc1ccc(C2CCCN2C(=O)Nc2ccc(Cl)cc2)cc1OC` (centres undefined)?
E coli WT exp: 2; PostGolgi ctrl: 24; EphB4 antag: -9; PostGolgi yeast: 4

What do the screens show for `CO/N=C(\Cn1ncc(NC2CCCCC2)c(Br)c1=O)c1ccc(Cl)cc1`?
E coli WT exp: -5; PostGolgi ctrl: 76*; EphB4 antag: -2; PostGolgi yeast: 23

How did COc1ccc2c(C)cc(SCC#N)nc2c1 do in these assays?
E coli WT exp: 2; PostGolgi ctrl: 5; EphB4 antag: -2; tolC growth inh: 8; PostGolgi yeast: 10

What do the screens show for `CSc1cccc(NC(=O)Nc2ccccc2)c1`?
E coli WT exp: 2; PostGolgi ctrl: 48*; EphB4 antag: 2; tolC growth inh: 40; PostGolgi yeast: -4

How did N#CC(C(=O)OC1CCCCC1)c1nc2ccccc2nc1N1CCOCC1 (centres undefined) do in these assays?
E coli WT exp: -5; PostGolgi ctrl: 40*; EphB4 antag: -5; tolC growth inh: 19; PostGolgi yeast: 0

How did COc1ccc(-c2nnnn2CCc2ccccc2)cc1 do in these assays?
E coli WT exp: 12; PostGolgi ctrl: 17; EphB4 antag: -5; tolC growth inh: 14; PostGolgi yeast: 15

What do the screens show for `Cc1cccc(NC(=S)NN(Cc2ccccc2)c2ccccc2)c1C`?
E coli WT exp: 2; PostGolgi ctrl: 14; EphB4 antag: 3; PostGolgi yeast: -2

How did O=C(Oc1ccccc1Cl)c1ccc(-n2cncn2)nc1 do in these assays?
E coli WT exp: -1; PostGolgi ctrl: 9; EphB4 antag: -6; PostGolgi yeast: 7

How did CCn1c(CC(C)C)n[nH]c1=S do in these assays?
E coli WT exp: 2; PostGolgi ctrl: -3; EphB4 antag: 3; tolC growth inh: -18; PostGolgi yeast: 1

What do the screens show for `NC(=S)Nc1ccc(Oc2ccc(NC(N)=S)cc2)cc1`?
E coli WT exp: -8; PostGolgi ctrl: 6; EphB4 antag: 3; PostGolgi yeast: 1

How did O=C(COc1ccc(/C=N/NC(=O)c2ccccc2)cc1)Nc1ccc([N+](=O)[O-])cc1 do in these assays?
E coli WT exp: -10; PostGolgi ctrl: 34*; EphB4 antag: 6; PostGolgi yeast: -6

How did CN(c1ccccc1)c1nc(N2CCCC2)nc(-n2ccnc2)n1 do in these assays?
E coli WT exp: 12; PostGolgi ctrl: 91*; EphB4 antag: -6; tolC growth inh: 96*; PostGolgi yeast: 105*

Bioassay records: PubChem, several laboratories
